Source: ChEMBL document CHEMBL1153868, “Novel 8-deaza-5,6,7,8-tetrahydroaminopterin derivatives as dihydrofolate inhibitor: design, synthesis and antifolate activity” (Eur J Med Chem, 2009)

Assays:
[1] = target: T1, Dihydrofolate reductase (Homo sapiens, UniProt P00374); test: Inhibition of human recombinant DHFR by spectrophotometry
T1 sequence (P00374 whole entry): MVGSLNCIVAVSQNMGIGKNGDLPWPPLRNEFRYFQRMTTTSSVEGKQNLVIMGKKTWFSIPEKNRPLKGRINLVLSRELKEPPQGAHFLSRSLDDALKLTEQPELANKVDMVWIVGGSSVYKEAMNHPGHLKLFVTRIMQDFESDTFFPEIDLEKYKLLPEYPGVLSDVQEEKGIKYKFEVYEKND

[2] = test system: HeLa; test: Cytotoxicity against human HeLa cells after 48 hrs; assay type: functional, cell-based
How it was run: (§1)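 Exponentially growing cells maintained in supplemented RPMI-1640 medium. Exposed to a range of compound concentrations for 48 h. Growth inhibition measured by MTT and SRB assays. IC50 reported as the mean of three independent experiments.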

[3] = test system: Bel-7402; test: Cytotoxicity against human Bel7402 cells after 48 hrs; assay type: functional, cell-based; conditions: Bel-7402, 48 h; how it was run: as §1
[4] = test system: HL-60; test: Cytotoxicity against human HL60 cells after 48 hrs; assay type: functional, cell-based; conditions: HL-60, 48 h; how it was run: as §1
[5] = test system: BGC-823; test: Cytotoxicity against human BGC823 cells after 48 hrs; assay type: functional, cell-based; conditions: BGC-823, 48 h; how it was run: as §1

SMILES	IC50 [1]	IC50 [2]	IC50 [3]	IC50 [4]	IC50 [5]
Nc1nc(N)c2c(n1)CCC(CNc1ccc(C(=O)NC(CCC(=O)O)C(=O)O)cc1)N2 (centres undefined)	560 nM	960 nM	87900 nM	900 nM	440 nM
C=CCN(CC1CCc2nc(N)nc(N)c2N1CC=C)c1ccc(C(=O)NC(CCC(=O)O)C(=O)O)cc1 (centres undefined)	2150 nM	21700 nM	7100 nM	1420 nM	2430 nM
CN(Cc1cnc2nc(N)nc(N)c2n1)c1ccc(C(=O)N[C@@H](CCC(=O)O)C(=O)O)cc1 [METHOTREXATE]	–	100 nM	82300 nM	210 nM	110 nM
C=CCN1c2c(N)nc(N)nc2CCC1CNc1ccc(C(=O)NC(CCC(=O)O)C(=O)O)cc1Br (centres undefined)	2370 nM	900 nM	1200 nM	570 nM	6590 nM
Nc1nc(N)c2c(n1)CCC(CNc1ccc(C(=O)NC(CCC(=O)O)C(=O)O)cc1Br)N2CC(Br)CBr (centres undefined)	9340 nM	19400 nM	257000 nM	48800 nM	22600 nM
C=CCN1c2c(N)nc(N)nc2CCC1CNc1ccc(C(=O)NC(CCC(=O)O)C(=O)O)cc1 (centres undefined)	1410 nM	7850 nM	42200 nM	700 nM	5200 nM
